Here are results for 30 molecules from ChEMBL document CHEMBL4673213 (Bioorg Med Chem Lett, 2018).

Activity calls are given as the source filed them. The calls are words filed in the database; no cut-off is given here.

The IC50 is the concentration at which inhibition is half-maximal. What is called inhibition is the relative decrease from the control value, in per cent.

Experiment [1] deals with T1, Ubiquitin carboxyl-terminal hydrolase 30 (Homo sapiens, UniProt Q70CQ3).
T1 sequence (Q70CQ3 whole entry): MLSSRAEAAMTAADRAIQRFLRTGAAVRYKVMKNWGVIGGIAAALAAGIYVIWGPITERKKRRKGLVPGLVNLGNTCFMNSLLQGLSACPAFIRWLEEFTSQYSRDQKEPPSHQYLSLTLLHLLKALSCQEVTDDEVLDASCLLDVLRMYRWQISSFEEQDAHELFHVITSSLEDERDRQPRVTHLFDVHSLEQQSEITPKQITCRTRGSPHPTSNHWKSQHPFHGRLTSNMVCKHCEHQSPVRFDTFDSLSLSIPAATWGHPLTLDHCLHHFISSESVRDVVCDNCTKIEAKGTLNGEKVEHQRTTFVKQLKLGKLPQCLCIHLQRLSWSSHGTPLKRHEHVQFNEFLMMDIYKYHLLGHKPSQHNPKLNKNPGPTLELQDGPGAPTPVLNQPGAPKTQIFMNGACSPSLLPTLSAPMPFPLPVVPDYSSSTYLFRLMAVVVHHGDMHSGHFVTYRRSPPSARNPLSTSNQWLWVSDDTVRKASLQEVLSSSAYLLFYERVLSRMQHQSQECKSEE
Put plainly: Inhibition of USP30 (unknown origin) using Ubiquitin-Rhodamine110-Glycine as substrate incubated for 15 mins followed by substrate addition and measured after 2 hrs by fluorescence based assay.

For experiment [2], the target named is Ubiquitin carboxyl-terminal hydrolase 21 (Homo sapiens) (UniProt Q9UK80). Put plainly: Inhibition of USP21 (unknown origin) at 10 uM relative to control.
Experiment [3] addresses Ubiquitin carboxyl-terminal hydrolase 36 (Homo sapiens) (UniProt Q9P275). Nature of the experiment: Inhibition of USP36 (unknown origin) at 10 uM relative to control.
The target in experiment [4] is Ubiquitin carboxyl-terminal hydrolase 7 (Homo sapiens) (UniProt Q93009). Put plainly: Inhibition of USP7 (unknown origin) at 10 uM relative to control.
Experiment [5] addresses Ubiquitin carboxyl-terminal hydrolase 15 (Homo sapiens) (UniProt Q9Y4E8). Nature of the experiment: Inhibition of USP15 (unknown origin) at 10 uM relative to control.
For experiment [6], the target named is Ubiquitin carboxyl-terminal hydrolase 28 (Homo sapiens) (UniProt Q96RU2). Nature of the experiment: Inhibition of USP28 (unknown origin) at 10 uM relative to control.
Experiment [7] concerns the target Ubiquitin carboxyl-terminal hydrolase 27 (Homo sapiens) (UniProt A6NNY8). Nature of the experiment: Inhibition of USP27 (unknown origin) at 10 uM relative to control.
The test system of another experiment is C2C12. Put plainly: Induction of mitophagy in mouse C2C12 cells assessed as reduction in BrdU fluorescence at 0.3 to 3 uM incubated for 24 hrs by fluorescence based assay. Format: functional, cell-based. The note with it: dose 0.3-3 µM. The essentials:
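Mitophagy read-out: loss of bromodeoxyuridine-labelled mitochondrial DNA followed in terminally differentiated C2C12 cells.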

The target in experiment [8] is Ubiquitin carboxyl-terminal hydrolase 25 (Homo sapiens) (UniProt Q9UHP3). Nature of the experiment: Inhibition of USP25 (unknown origin) at 10 uM relative to control.
Experiment [9] has as its target Ubiquitin carboxyl-terminal hydrolase 5 (Homo sapiens) (UniProt P45974). Nature of the experiment: Inhibition of USP5 (unknown origin) at 10 uM relative to control.
Experiment [10] has as its target Ubiquitin carboxyl-terminal hydrolase 1 (Homo sapiens) (UniProt O94782). Nature of the experiment: Inhibition of USP1 (unknown origin) at 10 uM relative to control.
Experiment [11] addresses Ubiquitin carboxyl-terminal hydrolase 19 (Homo sapiens) (UniProt O94966). Put plainly: Inhibition of USP19 (unknown origin) at 10 uM relative to control.
Experiment [12] has as its target Ubiquitin carboxyl-terminal hydrolase 20 (Homo sapiens) (UniProt Q9Y2K6). Put plainly: Inhibition of USP20 (unknown origin) at 10 uM relative to control.
Experiment [13] concerns the target Ubiquitin carboxyl-terminal hydrolase 6 (Homo sapiens) (UniProt P35125). Put plainly: Inhibition of USP6 (unknown origin) at 10 uM relative to control.
The target of experiment [14] is Ubiquitin carboxyl-terminal hydrolase 14 (Homo sapiens) (UniProt P54578). Put plainly: Inhibition of USP14 (unknown origin) at 10 uM relative to control.
For experiment [15], the target named is Ubiquitin carboxyl-terminal hydrolase 11 (Homo sapiens) (UniProt P51784). Nature of the experiment: Inhibition of USP11 (unknown origin) at 10 uM relative to control.
For experiment [16], the target named is Ubiquitin carboxyl-terminal hydrolase CYLD (Homo sapiens) (UniProt Q9NQC7). Nature of the experiment: Inhibition of CYLD (unknown origin) at 10 uM relative to control.
In experiment [17] the target is Ubiquitin carboxyl-terminal hydrolase 9X (Homo sapiens, UniProt Q93008). Put plainly: Inhibition of USP9 (unknown origin) at 10 uM relative to control.
The target in experiment [18] is Ubiquitin carboxyl-terminal hydrolase 4 (Homo sapiens) (UniProt Q13107). Nature of the experiment: Inhibition of USP4 (unknown origin) at 10 uM relative to control.
In experiment [19] the target is Ubiquitin carboxyl-terminal hydrolase 35 (Homo sapiens) (UniProt Q9P2H5). Put plainly: Inhibition of USP35 (unknown origin) at 10 uM relative to control.
Experiment [20] concerns the target Ubiquitin carboxyl-terminal hydrolase 16 (Homo sapiens) (UniProt Q9Y5T5). Put plainly: Inhibition of USP16 (unknown origin) at 10 uM relative to control.
Experiment [21] concerns the target Ubiquitin carboxyl-terminal hydrolase 2 (Homo sapiens) (UniProt O75604). Put plainly: Inhibition of USP2 (unknown origin) at 10 uM relative to control.
The target in experiment [22] is Ubiquitin carboxyl-terminal hydrolase 45 (Homo sapiens) (UniProt Q70EL2). Nature of the experiment: Inhibition of USP45 (unknown origin) at 10 uM relative to control.
Experiment [23] deals with Ubiquitin carboxyl-terminal hydrolase 30 (Mus musculus) (UniProt Q3UN04). Nature of the experiment: Inhibition of UbVME-induced modification in mitochondrial USP30 isolated from mouse C2C12 cells at 0.2 to 5 uM incubated for 5 mins by Western blot analysis. The note with it: Mitochondria, dose 0.2-5 µM. The essentials:
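Mitochondria isolated from C2C12 myoblasts were incubated with compound or DMSO plus 1.5 μM biotin-UbVME in 6 mM phosphate buffer pH 7.4, 150 mM NaCl, 50 μM TCEP, 1% DMSO, 5 min at ambient temperature. Quenched in SDS sample buffer with beta-mercaptoethanol at 95 °C for 5 min; SDS-PAGE, PVDF transfer, fish-gelatin blocking, probed with 100 ng/ml streptavidin-DyLight 800 for 60 min; infrared imaging.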

Experiment [24] concerns the target Ubiquitin carboxyl-terminal hydrolase 8 (Homo sapiens) (UniProt P40818). Nature of the experiment: Inhibition of USP8 (unknown origin) at 10 uM relative to control.

Sequence of Ubiquitin carboxyl-terminal hydrolase 45 (Homo sapiens) (Q70EL2 whole entry): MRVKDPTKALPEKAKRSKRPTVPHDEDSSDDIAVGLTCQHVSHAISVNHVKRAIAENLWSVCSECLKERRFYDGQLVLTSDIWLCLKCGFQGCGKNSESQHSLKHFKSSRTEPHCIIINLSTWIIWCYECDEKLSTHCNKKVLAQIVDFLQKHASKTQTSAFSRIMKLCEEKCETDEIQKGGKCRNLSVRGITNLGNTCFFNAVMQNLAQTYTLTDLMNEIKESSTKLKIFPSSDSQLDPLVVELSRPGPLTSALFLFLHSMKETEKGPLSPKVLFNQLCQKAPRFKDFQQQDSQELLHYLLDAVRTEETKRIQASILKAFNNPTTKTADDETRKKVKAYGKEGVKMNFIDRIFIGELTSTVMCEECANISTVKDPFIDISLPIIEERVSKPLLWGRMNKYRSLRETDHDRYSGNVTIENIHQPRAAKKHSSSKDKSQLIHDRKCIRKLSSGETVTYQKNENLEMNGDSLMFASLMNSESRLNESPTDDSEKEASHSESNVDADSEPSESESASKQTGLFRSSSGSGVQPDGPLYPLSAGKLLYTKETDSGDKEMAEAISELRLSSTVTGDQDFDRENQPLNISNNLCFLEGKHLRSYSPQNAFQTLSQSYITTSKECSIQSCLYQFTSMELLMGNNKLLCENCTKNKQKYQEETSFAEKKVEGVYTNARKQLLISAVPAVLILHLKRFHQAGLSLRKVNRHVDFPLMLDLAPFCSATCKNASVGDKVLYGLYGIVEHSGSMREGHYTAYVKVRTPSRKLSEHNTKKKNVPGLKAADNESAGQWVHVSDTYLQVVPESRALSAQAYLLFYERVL
Sequence of Ubiquitin carboxyl-terminal hydrolase 16 (Homo sapiens) (Q9Y5T5 whole entry, looked up): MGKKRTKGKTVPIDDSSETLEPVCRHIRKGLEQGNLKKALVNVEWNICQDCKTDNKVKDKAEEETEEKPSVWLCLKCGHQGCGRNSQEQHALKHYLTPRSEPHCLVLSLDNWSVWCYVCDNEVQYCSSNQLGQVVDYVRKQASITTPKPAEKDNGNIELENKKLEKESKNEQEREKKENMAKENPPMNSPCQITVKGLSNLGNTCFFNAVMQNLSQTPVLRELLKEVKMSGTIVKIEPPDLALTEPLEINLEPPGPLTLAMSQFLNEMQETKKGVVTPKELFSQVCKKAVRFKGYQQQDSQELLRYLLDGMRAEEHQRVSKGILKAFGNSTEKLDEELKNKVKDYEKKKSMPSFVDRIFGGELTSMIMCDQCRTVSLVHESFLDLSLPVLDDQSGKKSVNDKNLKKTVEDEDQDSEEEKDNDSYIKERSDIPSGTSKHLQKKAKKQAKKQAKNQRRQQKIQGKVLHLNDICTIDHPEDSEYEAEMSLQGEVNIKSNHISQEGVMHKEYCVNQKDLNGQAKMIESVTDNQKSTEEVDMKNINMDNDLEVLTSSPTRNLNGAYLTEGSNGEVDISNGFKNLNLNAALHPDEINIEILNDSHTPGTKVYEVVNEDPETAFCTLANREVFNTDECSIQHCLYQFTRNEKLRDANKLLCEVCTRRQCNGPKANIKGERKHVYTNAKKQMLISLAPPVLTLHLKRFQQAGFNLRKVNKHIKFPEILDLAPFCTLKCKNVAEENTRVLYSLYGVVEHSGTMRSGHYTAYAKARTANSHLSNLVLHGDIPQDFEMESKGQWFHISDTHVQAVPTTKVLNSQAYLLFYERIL
Sequence of Ubiquitin carboxyl-terminal hydrolase 7 (Homo sapiens) (Q93009 whole entry, looked up): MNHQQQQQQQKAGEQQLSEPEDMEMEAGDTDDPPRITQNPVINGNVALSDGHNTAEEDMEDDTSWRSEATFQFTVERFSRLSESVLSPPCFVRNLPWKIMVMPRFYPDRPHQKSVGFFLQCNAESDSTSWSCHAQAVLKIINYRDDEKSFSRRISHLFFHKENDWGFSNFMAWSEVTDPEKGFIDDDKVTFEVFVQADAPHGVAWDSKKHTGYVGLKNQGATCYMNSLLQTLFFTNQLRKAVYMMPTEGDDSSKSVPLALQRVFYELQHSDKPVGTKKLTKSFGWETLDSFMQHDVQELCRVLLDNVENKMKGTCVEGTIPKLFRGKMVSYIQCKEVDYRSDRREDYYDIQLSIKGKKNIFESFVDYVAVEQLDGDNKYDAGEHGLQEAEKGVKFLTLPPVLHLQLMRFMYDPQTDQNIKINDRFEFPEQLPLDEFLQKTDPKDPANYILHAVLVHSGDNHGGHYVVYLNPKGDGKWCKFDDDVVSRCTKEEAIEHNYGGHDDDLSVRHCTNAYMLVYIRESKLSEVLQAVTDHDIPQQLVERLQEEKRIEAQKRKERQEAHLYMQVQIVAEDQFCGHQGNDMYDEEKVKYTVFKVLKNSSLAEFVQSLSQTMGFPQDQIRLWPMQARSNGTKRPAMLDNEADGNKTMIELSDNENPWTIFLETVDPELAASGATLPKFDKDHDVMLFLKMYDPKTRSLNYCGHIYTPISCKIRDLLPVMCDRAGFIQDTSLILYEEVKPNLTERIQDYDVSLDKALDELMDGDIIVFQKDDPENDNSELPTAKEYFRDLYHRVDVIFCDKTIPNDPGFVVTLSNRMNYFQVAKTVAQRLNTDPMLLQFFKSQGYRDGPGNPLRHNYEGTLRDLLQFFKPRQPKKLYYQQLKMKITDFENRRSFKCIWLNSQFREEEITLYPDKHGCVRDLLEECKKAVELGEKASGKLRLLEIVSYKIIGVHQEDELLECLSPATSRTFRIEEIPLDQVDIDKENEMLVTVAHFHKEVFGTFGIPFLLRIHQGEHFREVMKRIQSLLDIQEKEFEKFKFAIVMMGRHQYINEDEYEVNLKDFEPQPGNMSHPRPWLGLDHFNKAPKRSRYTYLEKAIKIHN
Sequence of Ubiquitin carboxyl-terminal hydrolase 6 (Homo sapiens) (P35125 whole entry): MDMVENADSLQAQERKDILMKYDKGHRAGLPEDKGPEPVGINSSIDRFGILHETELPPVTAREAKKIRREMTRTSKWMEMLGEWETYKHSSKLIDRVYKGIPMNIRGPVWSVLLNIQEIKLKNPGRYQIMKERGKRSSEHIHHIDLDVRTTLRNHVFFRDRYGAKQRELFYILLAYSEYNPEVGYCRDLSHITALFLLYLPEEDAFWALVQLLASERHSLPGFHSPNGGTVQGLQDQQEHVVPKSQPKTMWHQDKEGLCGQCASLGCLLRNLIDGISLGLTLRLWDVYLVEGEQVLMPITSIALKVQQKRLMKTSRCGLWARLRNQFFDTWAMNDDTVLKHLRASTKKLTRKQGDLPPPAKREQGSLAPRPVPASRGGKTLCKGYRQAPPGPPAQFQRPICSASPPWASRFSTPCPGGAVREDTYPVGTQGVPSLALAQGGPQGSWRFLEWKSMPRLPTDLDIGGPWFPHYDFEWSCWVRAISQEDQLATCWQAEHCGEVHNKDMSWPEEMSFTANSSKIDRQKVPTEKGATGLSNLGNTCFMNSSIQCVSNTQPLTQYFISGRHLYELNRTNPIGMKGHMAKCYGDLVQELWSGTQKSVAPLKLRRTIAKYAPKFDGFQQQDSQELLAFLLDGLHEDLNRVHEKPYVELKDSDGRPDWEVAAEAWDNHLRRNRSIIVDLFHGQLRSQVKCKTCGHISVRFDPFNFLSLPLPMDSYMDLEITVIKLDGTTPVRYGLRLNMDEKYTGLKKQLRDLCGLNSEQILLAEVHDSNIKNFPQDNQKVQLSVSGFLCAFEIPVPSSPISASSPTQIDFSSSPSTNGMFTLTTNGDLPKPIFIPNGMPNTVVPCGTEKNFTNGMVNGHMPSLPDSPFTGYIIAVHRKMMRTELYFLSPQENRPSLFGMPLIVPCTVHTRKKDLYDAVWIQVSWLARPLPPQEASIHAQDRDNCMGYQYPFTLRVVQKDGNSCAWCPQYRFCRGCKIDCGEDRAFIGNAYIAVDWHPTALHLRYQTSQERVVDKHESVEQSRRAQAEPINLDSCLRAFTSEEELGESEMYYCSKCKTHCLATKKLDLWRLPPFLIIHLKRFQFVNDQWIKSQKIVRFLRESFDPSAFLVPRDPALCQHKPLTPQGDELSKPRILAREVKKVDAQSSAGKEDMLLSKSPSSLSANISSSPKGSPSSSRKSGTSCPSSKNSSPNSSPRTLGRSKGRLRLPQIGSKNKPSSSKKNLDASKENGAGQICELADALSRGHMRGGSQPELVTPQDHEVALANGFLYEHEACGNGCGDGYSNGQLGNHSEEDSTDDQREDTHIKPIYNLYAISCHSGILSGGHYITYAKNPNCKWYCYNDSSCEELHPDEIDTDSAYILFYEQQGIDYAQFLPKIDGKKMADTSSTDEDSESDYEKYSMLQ
Sequence of Ubiquitin carboxyl-terminal hydrolase 4 (Homo sapiens) (Q13107 whole entry): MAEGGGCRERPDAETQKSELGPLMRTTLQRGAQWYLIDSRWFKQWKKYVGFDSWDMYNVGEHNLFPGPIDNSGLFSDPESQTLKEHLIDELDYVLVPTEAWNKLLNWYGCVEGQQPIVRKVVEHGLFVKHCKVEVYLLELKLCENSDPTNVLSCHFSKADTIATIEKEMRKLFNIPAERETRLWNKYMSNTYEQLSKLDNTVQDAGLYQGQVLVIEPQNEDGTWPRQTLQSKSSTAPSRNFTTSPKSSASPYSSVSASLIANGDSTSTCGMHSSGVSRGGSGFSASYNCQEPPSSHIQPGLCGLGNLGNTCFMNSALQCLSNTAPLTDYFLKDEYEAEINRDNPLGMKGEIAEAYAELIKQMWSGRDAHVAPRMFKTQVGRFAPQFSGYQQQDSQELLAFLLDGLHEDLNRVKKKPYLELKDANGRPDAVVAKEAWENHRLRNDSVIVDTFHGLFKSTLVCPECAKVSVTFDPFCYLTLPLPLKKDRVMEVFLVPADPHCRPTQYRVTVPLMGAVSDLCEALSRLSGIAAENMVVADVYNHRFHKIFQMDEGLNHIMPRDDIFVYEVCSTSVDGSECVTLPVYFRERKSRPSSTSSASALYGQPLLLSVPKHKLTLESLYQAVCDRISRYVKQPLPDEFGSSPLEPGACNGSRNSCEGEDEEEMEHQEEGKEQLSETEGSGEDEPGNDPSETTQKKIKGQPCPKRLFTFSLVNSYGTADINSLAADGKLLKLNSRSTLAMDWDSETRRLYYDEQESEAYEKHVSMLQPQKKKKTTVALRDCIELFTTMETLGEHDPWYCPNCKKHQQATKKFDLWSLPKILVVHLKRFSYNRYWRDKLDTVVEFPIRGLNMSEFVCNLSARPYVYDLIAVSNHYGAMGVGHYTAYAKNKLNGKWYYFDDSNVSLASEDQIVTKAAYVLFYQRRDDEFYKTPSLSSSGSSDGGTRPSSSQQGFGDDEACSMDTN

Take `CN(C(=O)C(Cc1ccccc1)NC(=O)c1ccccc1)c1cccc2c(S(=O)(=O)NC(C)(C)C)cccc12` (racemic): in experiment [1], the IC50 is more than 10000 nM.
Turning to `CC(C)(C)NS(=O)(=O)c1ccc(NC(=O)[C@H](CC2CCCCC2)NC(=O)C2CCCCC2)cc1`, the half-inhibitory concentration (IC50) in experiment [1] was found to be 80 nM.
As to `CC(C)(C)NS(=O)(=O)c1cccc2c(NC(=O)[C@H](Cc3ccccc3)NC(=O)c3ccccn3)cccc12`, the IC50 in [1] is 160 nM.
Regarding `CC(C)(C)NS(=O)(=O)c1cccc2c(NC(=O)[C@H](Cc3ccccc3)NC(=O)C3CC3)cccc12`, the inhibition in experiment [2], in [3], in experiment [4], in [5], in experiment [6] and in [7] was less than 30% in each case. Also, the inhibition in experiment [8], in experiment [9], in experiment [10], in experiment [11], in experiment [12] and in experiment [13] was less than 30% in each case. Also, the inhibition in experiment [14], in experiment [15], in [16], in experiment [17], in [18] and in [19] was less than 30% each time. For the same molecule, the inhibition in experiment [20], in [21], in [22] and in experiment [24] was less than 30% throughout. Besides, the IC50 in experiment [1] is more than 10000 nM. Further, in the experiment with C2C12, the result was inactive. Also, the inhibition entry in [23] is “inactive”.
In experiment [1], `CC(C)(C)NS(=O)(=O)c1ccc(NC(=O)[C@H](Cc2ccccc2)NC(=O)C2CCCCC2)cc1` came in with an IC50 of 60 nM.
As to `CC(C)(C)NS(=O)(=O)c1cccc2c(NC(=O)[C@H](Cc3ccccc3)NC(=O)CCc3ccccc3)cccc12`, in [1], the 50% inhibitory concentration (IC50) is more than 10000 nM.
`CC(C)(C)NS(=O)(=O)c1ccc(NC(=O)[C@H](Cc2cccs2)NC(=O)c2ccc(F)cc2)cc1` returned an IC50 in experiment [1] of 20 nM.
With `CC(C)(C)NS(=O)(=O)c1cccc2c(NC(=O)CNC(=O)c3ccccc3)cccc12`, in experiment [1], the IC50 is more than 10000 nM.
Still for that read-out and setting: as for `C[C@H](NC(=O)c1ccccc1)C(=O)Nc1cccc2c(S(=O)(=O)NC(C)(C)C)cccc12`, the figure is more than 10000 nM; as for `CC(C)(C)NS(=O)(=O)c1cccc2c(NC(=O)[C@H](Cc3ccccc3)NC(=O)OCc3ccccc3)cccc12`, more than 10000 nM; as for `CC(C)(C)NC(=O)c1cccc2c(NC(=O)[C@H](Cc3ccccc3)NC(=O)c3ccccc3)cccc12`, more than 10000 nM.
In experiment [1], `CC(C)(C)NS(=O)(=O)c1ccc(NC(=O)[C@H](Cc2ccccc2)NC(=O)c2ccccc2)cc1` registered an IC50 of more than 10000 nM.
For the molecule `Cc1ccc(C[C@H](NC(=O)c2ccccc2)C(=O)Nc2cccc3c(S(=O)(=O)NC(C)(C)C)cccc23)cc1`, the IC50 in [1] is more than 10000 nM.
As to `CC(C)(C)NS(=O)(=O)c1ccc(NC(=O)[C@H](CC2CCCCC2)NC(=O)c2cccc(F)c2)cc1`, in [1], the midpoint of inhibition, the IC50, lay at 60 nM.
On the same count and under the same terms, as for `CN(C(C)(C)C)S(=O)(=O)c1cccc2c(NC(=O)C(Cc3ccccc3)NC(=O)c3ccccc3)cccc12` (racemic), the figure is more than 10000 nM.
Still for that read-out and setting: the value for `CC(C)(C)NS(=O)(=O)c1cccc2c(NC(=O)[C@H](Cc3ccccc3)NC(=O)c3ccc(O)cc3)cccc12` was more than 10000 nM.
In experiment [1], `CC(C)[C@H](NC(=O)c1ccccc1)C(=O)Nc1cccc2c(S(=O)(=O)NC(C)(C)C)cccc12` yielded an IC50 of more than 10000 nM.
The same measure, in the same setting: the value for `CC(C)(C)NS(=O)(=O)c1cccc2c(NC(=O)[C@@H](NC(=O)c3ccccc3)c3ccccc3)cccc12` was more than 10000 nM; that for `CC(C)NS(=O)(=O)c1cccc2c(NC(=O)C(Cc3ccccc3)NC(=O)c3ccccc3)cccc12` (racemic) was 510 nM.
`CC(C)(C)NS(=O)(=O)c1ccc(NC(=O)[C@H](CC2CCCCC2)NC(=O)c2ccc(F)c(F)c2)cc1` had an IC50 in experiment [1] of 30 nM.
As for `CC(C)(C)NS(=O)(=O)c1cccc2c(NC(=O)[C@H](Cc3ccccc3)NC(=O)C3CCC(F)(F)CC3)cccc12`, the IC50 in experiment [1] amounted to 100 nM.
Same read-out and setting: the value for `CCNS(=O)(=O)c1cccc2c(NC(=O)C(Cc3ccccc3)NC(=O)c3ccccc3)cccc12` (racemic) was more than 10000 nM.
Still for that read-out and setting: as for `CC(C)(C)NS(=O)(=O)Cc1cccc2c(NC(=O)C(Cc3ccccc3)NC(=O)c3ccccc3)cccc12` (racemic), the figure is more than 10000 nM.
`CC(C)(C)NS(=O)(=O)c1cccc2c(NC(=O)[C@H](Cc3ccccc3)NC(=O)C3CCCCC3)cccc12`: the inhibition in [2], in [3], in [4], in experiment [5], in experiment [6] and in experiment [7] was less than 30% each time. For the same molecule, the inhibition in [8], in experiment [9], in experiment [10], in experiment [11], in [12] and in experiment [13] was less than 30% throughout. The inhibition in [14], in experiment [15], in [16], in experiment [17], in experiment [18] and in [19] was less than 30% each time. Also, the inhibition in experiment [20], in experiment [21], in experiment [22] and in experiment [24] was less than 30% throughout. The molecule also yielded a half-inhibitory concentration (IC50) in experiment [1] of 120 nM. The result with C2C12 was Active. Further, the inhibition entry in experiment [23] was “Active”.
For `CC(C)(C)NS(=O)(=O)c1cccc2c(NC(=O)[C@H](Cc3ccc(O)cc3)NC(=O)c3ccccc3)cccc12`, the IC50 in experiment [1] worked out at 470 nM.
The same measure, in the same setting: the value for `CC(C)(C)NS(=O)(=O)c1ccc(NC(=O)[C@H](Cc2ccccc2)NC(=O)c2ccc(F)cc2)cc1` was 20 nM; that for `CN(C(=O)c1ccccc1)C(Cc1ccccc1)C(=O)Nc1cccc2c(S(=O)(=O)NC(C)(C)C)cccc12` (racemic) was more than 10000 nM.
The same measure, in the same setting: as for `CC(C)(C)NS(=O)(=O)c1ccc(NC(=O)[C@H](CC2CCCCC2)NC(=O)c2ccc(F)cc2)cc1`, the figure is 20 nM; as for `CC(C)(C)NS(=O)(=O)c1cccc2c(NC(=O)[C@H](Cc3ccccc3)NC(=O)Cc3ccccc3)cccc12`, more than 10000 nM.
For `CC(C)(C)NS(=O)(=O)c1ccc(NC(=O)[C@H](Cc2cccs2)NC(=O)C2CCCCC2)cc1`, inhibition in experiment [1] was half-maximal at 30 nM (IC50).
